Assay outcomes: PubChem BioAssay, several laboratories
Most compounds without a hit are left out; they make up all but 3.1% or so of the library.
UHRF1 MBD2 ctr = UHRF1 methylated DNA binding inhibitors, primary screen, counter-screen for MBD2 inhibitor project, biochemical, TR-FRET, human UHRF1, single concentration; E3 ubiquitin-protein ligase UHRF1 (Homo sapiens), Q96T88; UHRF1 binding to methylated oligo; hit rate 0.75% among 370,000; inhibition, % at 4.4 µM; in the data active means inhibition above about 21%;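 further: UHRF1 SRA domain binding a hemimethylated CpG hairpin DNA probe; 0% = median of test compound wells and 100% = reference inhibitor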
CSN inh = inhibitors of CSN-mediated cullin deneddylation, primary screen, biochemical, fluorescence polarization, uHTS. COP9 signalosome complex subunit 5 (Homo sapiens), Q92905. Purified CSN, SCF-Nedd8-OG deneddylation. inhibition, % at 12.5 µM. hit rate 0.38% among 360,000;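 active means pattern-corrected inhibition above about 35%, with an unprinted fluorescence ratio check between 0.5 and 1.5, limit read from the data, passing the limit was not always enough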;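 further: 0% = enzyme with substrate and 100% = substrate without enzyme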
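assay system = purified human Csn5 enzyme expressed in HEK293T cells | amount = 0.24 nM enzyme | buffer or medium = Tris/NaCl/DTT buffer, pH 7.5 | reagent = 10 nM SCFSkp2-Nedd8OG | compound = one concentration, 12.5 µM, 0.25% DMSO | times = 90 min reaction at room temperature | signal = FP | read-out basis = % inhibition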
MBD2 inh = inhibitors of MBD2 binding to methylated DNA, primary screen, biochemical, TR-FRET, DNA-binding domain, human | inhibition, % at 4.4 µM | MBD2 binding to methylated oligonucleotide | Methyl-CpG-binding domain protein 2 (Homo sapiens), Q9UBB5 | hit rate 0.31% among 370,000; in the data active means inhibition above about 13%
Target sequence (Q9UBB5 whole entry, looked up, the tested form may be a part): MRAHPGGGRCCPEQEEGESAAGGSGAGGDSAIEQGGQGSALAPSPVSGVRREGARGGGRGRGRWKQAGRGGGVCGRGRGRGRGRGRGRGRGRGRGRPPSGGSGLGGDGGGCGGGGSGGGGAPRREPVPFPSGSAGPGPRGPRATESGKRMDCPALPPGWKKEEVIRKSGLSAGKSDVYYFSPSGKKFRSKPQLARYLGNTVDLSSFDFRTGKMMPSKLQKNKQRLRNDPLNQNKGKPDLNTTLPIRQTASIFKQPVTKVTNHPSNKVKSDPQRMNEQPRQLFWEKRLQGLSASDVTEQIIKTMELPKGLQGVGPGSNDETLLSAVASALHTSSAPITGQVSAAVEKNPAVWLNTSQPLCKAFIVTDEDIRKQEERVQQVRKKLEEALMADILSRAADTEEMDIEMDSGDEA
ATG4B inhibitor = ATG4B protease inhibitors, primary screen, biochemical, fluorescence, uHTS; inhibition, % at 8.33 µM; ATG4B cleavage of LC3-PLA2, NBD-HPC fluorescence, 1 h; AID 504462, 2011; hit rate 0.51% among 340,000; Cysteine protease ATG4B (Homo sapiens), Q9Y4P1; in the data active means inhibition above about 40%
LEDGF integ inh = blockers of LEDGF/p75-dependent integrase strand transfer – biochemical, TR-FRET, high throughput, primary screen; hit rate 0.64% among 370,000; TR-FRET IN-LEDGF/p75 DNA integration, Eu/Cy5; inhibition, % at 3.7 µM;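 active means inhibition above the screen-wide mean plus 3 SD, cut at about 13% in these data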;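 further: signal is the Cy5 over europium emission ratio at 671 and 618 nm; 0% = plate median of compound wells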
rCAG binder = binders of r(CAG) RNA repeats, primary screen, biochemical, fluorescence | r(CAG) RNA repeat, TO-PRO-1 dye displacement fluorescence | hit rate 1.3% among 370,000 | inhibition, % at 3 µM;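 active means inhibition above the plate cutoff, the mean of all test compounds on that plate plus 3 SD, cut at about 35% in these data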;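 further: 0% = DMSO alone and 100% = 100 µM mitoxantrone as full dye displacement; higher means more dye released from RNA so lower well fluorescence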
The depositor's hits bear a star; / = no result given.

SMILES | UHRF1 MBD2 ctr | CSN inh | MBD2 inh | ATG4B inhibitor | LEDGF integ inh | rCAG binder
COc1ccccc1NC(=O)c1ccc(NS(=O)(=O)c2c(C)noc2C)cc1 | -2 | 5 | -2 | -9 | -4 | 12
Cc1ccc(-c2nc(NC(=O)CSc3cc(C)c4ccccc4n3)ns2)cc1 | 0 | 175* | -5 | 10 | 3 | 2
CCNC(=S)NNC(=O)CSc1nc2ccccc2c(=O)n1-c1ccc(Cl)cc1 | -2 | / | -8 | / | 0 | 13
COc1ccc(Cc2c(C(C)(C)C)nc3ccc(Cl)cn23)c(C)c1 | -1 | 4 | -4 | / | -2 | 9
COc1ccc(/C=N/NC(=O)c2ccc(N(C)S(=O)(=O)c3ccccc3)cc2)c(OC)c1 | 32* | -3 | 5 | 31 | -1 | 3
CCN1C(=O)N(C(C)=O)[C@@H]2C[C@H](C(=O)N3CCCC3)[C@H](C)[C@H](c3ccccc3)C[C@@H]21 | 0 | / | 2 | / | -2 | 2
O=C(COc1ccc(/C=N/NC(=O)c2cc3ccccc3o2)cc1Br)Nc1ccccc1 | 1 | 125* | 4 | 0 | 0 | 1
Cc1cccc(Cn2cc(COC(=O)N3CCCC3)nn2)c1 | 2 | / | 2 | / | -2 | 2
O=C(Nc1ccc2c(c1)OCCO2)c1ccc2ccccc2n1 | 22* | 3 | -6 | -13 | -2 | 3
Cc1ccc(-c2nc(C3CCCN(S(=O)(=O)c4cccs4)C3)no2)cc1 (stereo unspecified) | -1 | / | 1 | / | 0 | 3
Brc1csc(C=Nc2ccc3c(c2)OCCOCCOCCOCCO3)c1 | 0 | 1 | -5 | 0 | 0 | -2
OC(CNCc1ccccc1)Cn1ccc2ccccc21 (stereo unspecified) | 27* | -1 | -1 | -20 | -1 | -5
Cc1c(C)n(C(=O)CSc2nc3ccccc3[nH]2)c2ccccc12 | 47* | 29 | 9 | 6 | 3 | 14
CCOc1ccc(NS(=O)(=O)c2ccc(NS(C)(=O)=O)cc2)cc1 | 0 | 1 | -1 | 0 | 2 | 2
O=C(Nc1nnc(-c2cccs2)o1)c1cccc(F)c1 | -2 | 5 | -4 | -3 | 4 | 3
Cc1cccc(Cn2cc(CN3CC(N(C)CCCOC(=O)c4cc(C)cc(C)c4)CS3(=O)=O)nn2)c1 (stereo unspecified) | 4 | / | -1 | / | 0 | 6
CCS(=O)(=O)N1N=C(c2cccc(NS(C)(=O)=O)c2)CC1c1ccc(C)cc1 (stereo unspecified) | -2 | 73* | 1 | -11 | 1 | -8
C=CCN1[C@@H](C)COc2cc(N3CCSCC3)ccc2S1(=O)=O | -4 | / | 0 | / | 4 | 0
CC1CCN(S(=O)(=O)c2ccc(C(=O)N3CCCC3C(=O)O)cc2)CC1 (stereo unspecified) | 57* | -1 | 3 | -1 | 4 | -1
COc1ccc(C2=NNC(=O)CC2)cc1 | 23* | -2 | 0 | -8 | 2 | 1
CC(=O)NC1CCCCN(C(C)C)C1=O (stereo unspecified) | -2 | / | 4 | / | -2 | 2
O=C(NCCSc1c[nH]c2ccccc12)C1CC1 | 45* | -1 | 1 | -9 | -3 | 1
CC(C)(C)N(Cc1cn(Cc2ccccc2)nn1)S(=O)(=O)c1ccc(N2CCCCC2)cc1Br | 0 | / | -7 | / | 3 | 5
CC(=O)N1[C@@H](CO)[C@@H](c2ccc(-c3cccc(F)c3)cc2)[C@@H]1CNCC1CCC1 | 1 | / | 5 | / | -5 | 5
O=C(CSc1nnc(COc2ccc(Cl)cc2)n1Cc1ccco1)Nc1ccc2c(c1)OCO2 | 2 | / | -3 | / | 1 | 4
SMILES | UHRF1 MBD2 ctr | CSN inh | MBD2 inh | ATG4B inhibitor | LEDGF integ inh | rCAG binder
CC[n+]1ccc(/C=C2\Sc3ccccc3N2CCCS(=O)(=O)[O-])c2ccccc21 | -9 | 1 | -10 | -7 | 2 | -5
CC1(c2ccc(O)cc2)NC(=O)N(c2ccccc2)N1 (stereo unspecified) | 24* | 1 | 11 | -1 | -2 | 0
COc1ccccc1-n1c(SCC(=O)NC(C)(C)C)nc(O)c(Cc2ccccc2)c1=O | 22* | 3 | 6 | -9 | 0 | 1
COC(=O)[C@@]1(Cc2ccc(F)cc2)[C@H]2c3cc(C(=O)N(C)C)n(Cc4cc(C)n(C)n4)c3C[C@H]2CN1C(=O)c1ccccc1 | -1 | 102* | -2 | / | -4 | 3
COC(=O)c1cc(Br)c(=O)n(-c2ccccn2)c1 | 37* | 4 | -6 | -1 | 1 | 0
CN(C)c1ccc(C=c2c3ccccc3n3c2c2c([n+]3C)CCCC2)cc1 | 38* | 1 | 10 | 32 | -5 | 19
CCOC(=O)C1=C(C)N=c2s/c(=C\c3ccc(C(=O)O)cc3)c(=O)n2C1c1ccc(F)cc1 (stereo unspecified) | 2 | 7 | 2 | 1 | 1 | 6
CCOc1ccccc1NC(=O)C1C2CCC3C(CCC21)C3(Cl)Cl (stereo unspecified) | 26* | 1 | 8 | 2 | 4 | -1
CS(=O)(=O)N1CCc2cc(C(=O)N3CCN(c4ccccc4F)CC3)ccc21 | 23* | 0 | 5 | -9 | 4 | -3
CCOc1ccc(NC(=S)C(C#N)=C2N(C)c3ccccc3N2C)cc1 | 22* | -2 | 1 | -8 | -6 | 1
O=C(Cc1ccsc1)NCC(c1ccco1)N1CCCCC1 (stereo unspecified) | 25* | 6 | -6 | -9 | 0 | 0
O=C1CCC[C@H]2C[C@H](NCc3cccs3)CC[C@]23CCCN13 | -5 | / | -7 | / | 0 | /
Cc1ccc(-c2cc(C(=O)N3CCOCC3)c3ccccc3n2)cc1 | 27* | 4 | -4 | -12 | -2 | 2
O=C(CN1CCN(c2ccccn2)CC1)Nc1ccccc1 | 0 | 3 | -3 | -6 | -3 | -2
COC(=O)c1ccc(S(=O)(=O)N(Cc2ccccc2)Cc2ccccc2)n1C | 62* | 10 | -5 | 11 | -1 | -4
CC(C)CS(=O)(=O)C1=NSC2=NC(=O)/C(=C\c3ccc(OC(=O)c4ccco4)cc3)C(=N)N21 | 11 | 4 | 0 | 16 | -1 | 24
C#CCN1CC(N2CCN(CCO)CC2)CS1(=O)=O (stereo unspecified) | -1 | / | -3 | / | 2 | 0
